# Source: PubChem
# Rows were chosen to be rich in hits. Some 4% of all compounds tested hit in one or more screens of this group.
# ABHD5 PLIN5 PPI – ABHD5-PLIN5 protein interaction inhibition; AID 602281; inhibition, % at 4 µM; hit rate 0.78% among 360,000; Split G. princeps luciferase complementation, luminescence, 4 h; Q00G26+Q8WTS1;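 active means inhibition above the mean inhibition across every tested compound plus 3 SD, cut at about 22% in these data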;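 further: 0% = DMSO only wells and the 100% control is not disclosed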
# Granule exo inh – blocks lytic granule exocytosis; TALL-104 LAMP-1 surface exposure, flow cytometry; cells stimulated with thapsigargin and PMA; inhibition, % at 10 µM; hit rate 0.66% among 360,000;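 active means inhibition above about 55%, limit read from the data; inconclusive means no clear call, values can overlap the other calls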
# CHOP UPR activ – apoptotic UPR (CHOP) activation. CHO-CHOP luciferase reporter, luminescence; percent of tunicamycin response over DMSO baseline. activation, % at 10 µM. hit rate 0.34% among 330,000. AID 449763;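 active means at 10 µM dose, activation of 40% or more, normalized to positive control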;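 further: 100% = tunicamycin at 10 µg/mL and 0% = DMSO alone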
#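 Evaluation: % reporter activation, DMSO baseline versus tunicamycin full activation; System: CHO-CHOP luciferase reporter cell line; Input: 500 cells/well; Incubation: 6 h compound treatment, 37 °C; Measured by: Steady-Glo luciferase luminescence; Dosing: one dose, 10 µM in 0.5% DMSO; Buffer or medium: F12 medium, 10% FBS; Benchmarks: positive tunicamycin 10 µg/mL, negative DMSO alone.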
# UPR XBP1 act – adaptive UPR (XBP1) activation | hit rate 0.33% among 330,000 | activation, % at 20 µM | AID 463104 | CHO-XBP1 luciferase reporter, IRE1-XBP1 UPR activation, luminescence; percent of tunicamycin response, DMSO as zero;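 active means versus positive control, 20 µM dose yields 30% or more activation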;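 further: 100% = tunicamycin at 10 µg/mL and 0% = DMSO only wells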
#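 Material: IRE1-XBP1 luciferase reporter CHO line / Quantity: one thousand reporter cells per well / Buffer or medium: F12 with 10% serum / Compound: 20 µM single concentration, DMSO 1% / Times: 6 h treatment, 37 °C / Detection: Steady-Glo luciferase glow luminescence, 10 min after reagent addition / Benchmarks: tunicamycin high, DMSO low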
# Mdm2-MdmX inh – disrupts the human Mdm2-MdmX interaction; O15151+Q00987; SaOS-2 split-luciferase Mdm2/MdmX complementation, luminescence; hit rate 3% among 330,000; inhibition, % at 8 µM; AID 485346;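 active means inhibition of at least 50% at 8 µM in the primary screen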
# Target sequence (O15151 whole entry, looked up): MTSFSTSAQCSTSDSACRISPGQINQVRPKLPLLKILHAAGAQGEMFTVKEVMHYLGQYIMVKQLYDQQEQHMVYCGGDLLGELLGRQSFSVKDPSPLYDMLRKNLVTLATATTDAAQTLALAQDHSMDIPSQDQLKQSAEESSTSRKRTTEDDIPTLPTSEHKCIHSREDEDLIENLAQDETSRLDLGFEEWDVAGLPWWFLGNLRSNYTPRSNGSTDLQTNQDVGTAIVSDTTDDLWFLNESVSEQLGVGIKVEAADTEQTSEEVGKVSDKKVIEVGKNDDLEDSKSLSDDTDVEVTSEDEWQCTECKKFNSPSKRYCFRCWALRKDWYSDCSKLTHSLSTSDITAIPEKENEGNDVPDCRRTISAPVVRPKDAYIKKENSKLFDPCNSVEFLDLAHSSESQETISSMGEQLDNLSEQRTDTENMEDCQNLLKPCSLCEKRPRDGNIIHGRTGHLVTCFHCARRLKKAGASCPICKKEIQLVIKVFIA
# Target sequence (Q00987 whole entry, looked up): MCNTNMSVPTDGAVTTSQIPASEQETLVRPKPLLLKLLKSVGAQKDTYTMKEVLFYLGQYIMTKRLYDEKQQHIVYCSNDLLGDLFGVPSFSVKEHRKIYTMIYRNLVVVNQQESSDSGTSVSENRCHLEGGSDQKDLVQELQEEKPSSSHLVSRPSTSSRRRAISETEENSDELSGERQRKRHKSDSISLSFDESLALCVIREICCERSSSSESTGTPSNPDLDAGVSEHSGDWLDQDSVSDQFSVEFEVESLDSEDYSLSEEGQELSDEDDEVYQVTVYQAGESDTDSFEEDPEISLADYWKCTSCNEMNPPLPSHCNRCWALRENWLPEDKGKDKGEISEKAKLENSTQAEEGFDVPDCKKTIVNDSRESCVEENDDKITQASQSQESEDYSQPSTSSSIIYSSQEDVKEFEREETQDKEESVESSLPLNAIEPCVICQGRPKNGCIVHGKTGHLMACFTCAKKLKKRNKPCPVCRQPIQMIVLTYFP
# Mdm2-MdmX conf – confirmation of human Mdm2/MdmX interaction inhibitors; Mdm2-MdmX binding, luminescent assay; shares compounds with Mdm2-MdmX inh; inhibition, % at 8 µM; hit rate 55% among 10,000; AID 489028; in the data active means inhibition above about 40%
# Full FLuc ctr – full-length luciferase inhibition in Mdm2/MdmX counter-screen | shares compounds with Mdm2-MdmX inh | SaOS-2 full-length luciferase counterscreen, luminescence | inhibition, % at 8 µM | hit rate 77% among 6,200 | AID 504607;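 active means mean inhibition at 8 µM reaching about 37%, which flags the compound as non-specific, limit read from the data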;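 further: p53-null SaOS-2 cells with luciferase driven by a doxycycline-inducible promoter; compound on cells about two nights before reading with doxycycline added after day one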
# * hit, by the source's call; ? = inconclusive; . = not tested or not shown.
SMILES,ABHD5 PLIN5 PPI,Granule exo inh,CHOP UPR activ,UPR XBP1 act,Mdm2-MdmX inh,Mdm2-MdmX conf,Full FLuc ctr
COc1ccc(OCC(=O)Nc2cc(-c3nn(C)c(=O)c4ccccc34)ccc2N2CCOCC2)cc1,5.8,-1.2,1.2,4.8,66.9*,19.4,.
COc1cc2ccccc2cc1C(=O)Nc1sc2c(c1C(N)=O)CCN(C(C)C)C2,20.0,38.6,2.0,-2.3,100.1*,42.2*,48.4*
O=C(N/N=C/c1ccc(O)c2ncccc12)c1cccc(Br)c1,11.2,1.6,1.5,0.9,86.6*,54.5*,32.5
Cc1ccc(Cc2c(-c3cccc(Cl)c3)nc3ccc(C)cn23)cc1,5.2,4.1,.,.,.,.,.
COc1cc(N=c2c([N+](=O)[O-])nn(-c3ccc4c(c3)OCCO4)n2O)cc(OC)c1,-6.6,-5.2,1.2,0.7,59.4*,28.5,.
N#Cc1cccc(C(=O)C(=O)N2CCC(Cc3ccccc3)CC2)c1,-6.6,-0.3,.,.,.,.,.
CCCCN1C2=NCCCN2c2cc(C)c(C)cc21,-0.1,-2.0,-0.8,1.6,-0.7,.,.
CCOc1ccc(CCN2C(=O)C(=O)N([C@@H](CC(C)C)CN3CCC[C@H]3CN3C(=O)C(=O)NC[C@@H]3CC(C)C)C[C@@H]2Cc2ccccc2)cc1,11.4,1.2,.,.,.,.,.
Cc1c(C(=O)Nc2ccc(S(=O)(=O)N(C)C3CCN(C)CC3)cc2)oc2ccccc12,4.7,0.0,1.9,3.5,91.7*,34.5,.
COc1ccc(OC)c(N(C(=O)c2snc(C(N)=O)c2N)C(C(=O)NCc2ccccc2)c2ccc(O)cc2)c1 (stereo not given),9.8,-5.8,3.6,-3.0,22.3,.,.
Cc1oc(C(=O)O)cc1COc1ccc2c(C)cc(=O)oc2c1,5.8,2.0,2.4,-3.3,25.3,.,.
COc1ccc(/C=N/NC(=S)Nc2cc(S(=O)(=O)N3CCOCC3)ccc2N2CCOCC2)cc1O,-0.7,-1.3,2.0,1.2,50.7*,45.1*,83.3*
Cc1sc2ncnc(N3CCC(C(=O)Nc4sc5c(c4C(N)=O)CCC(C)C5)CC3)c2c1C (stereo not given),0.1,-2.7,9.8,1.2,62.1*,69.8*,41.8*
COc1cccc(-c2sc3ccc(OC)cc3c2-c2ccc(OCCN3CCCC3)cc2)c1,21.6,26.8,5.6,18.5,69.3*,33.0,27.8
Cc1ccc(Cc2c(-c3ccccc3)nc3c(C)cc(Br)cn23)cc1,-7.0,-1.8,.,.,.,.,.
COc1ccccc1NS(=O)(=O)c1cc(-c2cnc(C3CC3)o2)ccc1C,-0.3,9.1,-0.2,-3.3,52.9*,45.7*,55.8*
Cc1cc(Br)ccc1SCC(=O)OCC(O)=C(C#N)c1nc2ccccc2[nH]1,6.7,1.8,.,.,.,.,.
COc1cc(OC)c2ccc(=O)oc2c1C(CCN1CCCC1)c1ccc(N(C)C)cc1 (stereo not given),-9.6,4.7,1.0,3.1,2.8,.,.
COC(=O)c1ccc2nc(-c3ccc(F)cc3)c(Cc3ccc(OC)cc3C)n2c1,3.1,2.3,.,.,.,.,.
COc1cc(C)c(C(=O)CC(=O)c2c(C)cc(OC)cc2C)c(C)c1,-6.2,27.7,-1.9,-4.3,50.7*,16.5,.
C[C@H](CO)N1C[C@H](C)[C@@H](CN(C)C)Oc2c(NC(=O)C3CC3)cccc2C1=O,8.9,-11.1,0.0,5.5,-6.3,.,.
C(=N\Nc1nc2ccccc2[nH]1)/c1ccccn1,1.9,-0.7,.,.,.,.,.
COc1ccc(C(CC(=O)N2CCCC2)c2c(OC)cc(OC)c3ccc(=O)oc23)cc1 (stereo not given),0.9,5.5,-1.1,-0.8,2.7,.,.
Cc1ccccc1N=Nc1ccc(O)c2ncccc12,6.3,-2.7,.,.,.,.,.
CC(NC(=O)CSc1nc2sc3c(c2c(=O)n1-c1ccccc1)CCCC3)c1ccccc1 (stereo not given),-0.6,-0.4,3.2,0.1,51.1*,23.4,.
COc1ccc(S(=O)(=O)Nc2ccccc2C(=O)Nc2nc(-c3ccc(F)cc3)cs2)cc1OC,2.9,24.9,1.5,2.8,74.2*,66.2*,62.6*
Cc1cc(N2CCN(C)CC2)nc2ccc(NC(=S)N3CCN(c4ccc(F)cc4)CC3)cc12,2.5,29.5,6.6,9.6,94.2*,21.4,.
